Marks after values point to notes of the source that are not given here.
Experiments:
hERG = hERG (Homo sapiens, UniProt Q12809); test: hERG binding assay, [3H]astemizole displacement; conditions: 10 μM, assay run by Ricera under identical conditions
How it was run: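 Single-point radioligand displacement at 10 μM of test compound. The result is expressed as percent displacement relative to control. The run was made at a second contract laboratory under conditions identical to the first laboratory's assay.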

[1] = Microsomal stability, mouse microsomes; format: in vitro ADME; conditions: % remaining at 1 h
P. falciparum Dd2 = test: P. falciparum asexual blood-stage growth inhibition; format: cell-based; conditions: relative to compound 2
[2] = Metabolite identification study in mouse liver microsomes; format: in vitro ADME; conditions: via N-demethylation at R1, hydroxylation, and combined events

Chain of hERG (Q12809 whole entry): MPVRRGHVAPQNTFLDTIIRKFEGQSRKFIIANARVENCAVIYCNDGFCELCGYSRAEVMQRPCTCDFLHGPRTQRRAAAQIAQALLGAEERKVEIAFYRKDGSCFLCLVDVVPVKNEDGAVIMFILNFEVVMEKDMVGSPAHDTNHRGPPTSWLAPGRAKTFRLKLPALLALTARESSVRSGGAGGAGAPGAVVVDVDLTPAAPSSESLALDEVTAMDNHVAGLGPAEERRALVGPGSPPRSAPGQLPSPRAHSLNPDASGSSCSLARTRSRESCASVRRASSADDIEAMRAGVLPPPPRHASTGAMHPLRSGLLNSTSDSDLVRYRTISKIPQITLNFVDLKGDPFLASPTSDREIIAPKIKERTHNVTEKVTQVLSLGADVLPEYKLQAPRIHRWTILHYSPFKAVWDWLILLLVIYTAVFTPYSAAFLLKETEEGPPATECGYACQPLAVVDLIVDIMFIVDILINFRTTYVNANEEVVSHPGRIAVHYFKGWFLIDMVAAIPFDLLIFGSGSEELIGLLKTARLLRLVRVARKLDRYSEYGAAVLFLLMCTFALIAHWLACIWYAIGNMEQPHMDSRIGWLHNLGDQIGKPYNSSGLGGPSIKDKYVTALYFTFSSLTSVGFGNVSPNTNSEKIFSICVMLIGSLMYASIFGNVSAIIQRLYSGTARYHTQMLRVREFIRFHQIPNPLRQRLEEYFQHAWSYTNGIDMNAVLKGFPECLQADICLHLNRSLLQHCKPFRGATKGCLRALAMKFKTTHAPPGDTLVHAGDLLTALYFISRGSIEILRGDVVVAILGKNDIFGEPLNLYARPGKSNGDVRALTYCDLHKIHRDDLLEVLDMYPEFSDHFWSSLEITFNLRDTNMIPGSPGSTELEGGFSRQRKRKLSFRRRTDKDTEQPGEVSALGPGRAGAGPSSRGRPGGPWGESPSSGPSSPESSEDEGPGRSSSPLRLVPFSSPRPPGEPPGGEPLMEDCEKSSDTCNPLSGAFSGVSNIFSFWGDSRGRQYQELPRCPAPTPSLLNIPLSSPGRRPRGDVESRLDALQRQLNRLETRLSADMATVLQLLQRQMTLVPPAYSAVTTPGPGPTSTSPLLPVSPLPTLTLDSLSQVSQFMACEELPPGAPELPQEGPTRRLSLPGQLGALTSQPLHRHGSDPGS

Microsome Stability [1] [% remaining]	Compound	further results
–	C[C@@H]1CN([C@@H](C)CN(C)C)C(=O)c2cc(NC(=O)Nc3ccccc3)ccc2O[C@@H](C)CCCCO[C@H]1CN(C)S(=O)(=O)c1ccc(F)cc1 [Compound 2]	hERG, % displacement control (hERG): 95^b %
<5	C[C@@H]1CN([C@@H](C)CN(C)C)C(=O)c2cc(NC(=O)Nc3ccc(F)cc3)ccc2O[C@@H](C)CCCCO[C@H]1CN(C)S(=O)(=O)c1ccc(F)cc1 [Compound 3]	–
8	Cc1noc(C)c1NC(=O)Nc1ccc2c(c1)C(=O)N([C@@H](C)CN(C)C)C[C@@H](C)[C@H](CN(C)S(=O)(=O)c1ccc(F)cc1)OCCCC[C@H](C)O2 [Compound 5]	metabolism in mouse liver microsomes [2]: extensively metabolized
51	CNC[C@H](C)N1C[C@@H](C)[C@H](CN(C)S(=O)(=O)c2ccc(F)cc2)OCCCC[C@H](C)Oc2ccc(NC(=O)Nc3c(C)noc3C)cc2C1=O [Compound 6]	metabolism in mouse liver microsomes [2]: extensively metabolized
5	CCN(CC)C[C@H](C)N1C[C@@H](C)[C@H](CN(C)S(=O)(=O)c2ccc(F)cc2)OCCCC[C@H](C)Oc2ccc(NC(=O)Nc3c(C)noc3C)cc2C1=O [Compound 9]	–
35	Cc1noc(C)c1NC(=O)Nc1ccc2c(c1)C(=O)N([C@@H](C)C[N+](C)(C)[O-])C[C@@H](C)[C@H](CN(C)S(=O)(=O)c1ccc(F)cc1)OCCCC[C@H](C)O2 [Compound 10]	–
5	Cc1noc(C)c1NC(=O)Nc1ccc2c(c1)C(=O)N([C@@H](C)CNCC(C)(C)C)C[C@@H](C)[C@H](CN(C)S(=O)(=O)c1ccc(F)cc1)OCCCC[C@H](C)O2 [Compound 11]	–
<5	Cc1noc(C)c1NC(=O)Nc1ccc2c(c1)C(=O)N([C@@H](C)CNCC(F)(F)F)C[C@@H](C)[C@H](CN(C)S(=O)(=O)c1ccc(F)cc1)OCCCC[C@H](C)O2 [Compound 12]	–
<5	Cc1noc(C)c1NC(=O)Nc1ccc2c(c1)C(=O)N([C@@H](C)CN1CCOCC1)C[C@@H](C)[C@H](CN(C)S(=O)(=O)c1ccc(F)cc1)OCCCC[C@H](C)O2 [Compound 13]	–
<5	C[C@@H]1CN([C@@H](C)CN(C)C)C(=O)c2cccnc2O[C@@H](C)CCCCO[C@H]1CN(C)S(=O)(=O)c1ccc(F)cc1 [Compound 22]	–
<5	CCN(CC)C[C@H](C)N1C[C@@H](C)[C@H](CN(C)S(=O)(=O)c2ccc(F)cc2)OCCCC[C@H](C)Oc2ncccc2C1=O [Compound 23]	–
65	CNC[C@H](C)N1C[C@@H](C)[C@H](CN(C)S(=O)(=O)c2ccc(F)cc2)OCCCCOc2ccc(NC(=O)Nc3c(C)noc3C)cc2C1=O [Compound 35]	–
15	Cc1noc(C)c1NC(=O)Nc1ccc2c(c1)C(=O)N([C@@H](C)CN(C)C)C[C@@H](C)[C@H](CN(C)S(=O)(=O)c1ccc(F)cc1)OCCCCO2 [Compound 36]	–

Compound	Microsome Stability [1] [% remaining]	further results
C[C@@H]1CN([C@@H](C)CN(C)C)C(=O)c2cc(NC(=O)NC3COC3)ccc2O[C@@H](C)CCCCO[C@H]1CN(C)S(=O)(=O)c1ccc(F)cc1 [Compound 4]	8	fold less potent than 2 (Dd2 GI50) (P. falciparum Dd2): approximately 60 fold

Reference: PMC4207553 (Journal of Medicinal Chemistry, 2014)
